ChEMBL document CHEMBL3352192, “Evaluation of lignans from Heliopsis helianthoides var. scabra for their potential antimetastatic effects in the brain” (J Nat Prod, 2014)
Calls of active or inactive are those of the source. The rule behind the calls is not given here.

Key:
[1] = system: A2058; experiment: Inhibition of adhesion of human A2058 cells to endothelial cells at 2 uM pretreated for 3 hrs before adhesion and during adhesion; format: functional, cell-based
In short: (§1)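 Confluent hCMEC/D3 monolayers and A2058 cells were each pretreated 3 h with compound. Melanoma cells were labelled with Oregon Green 488 diacetate succinimidyl ester and added to the endothelium (10^5 or 5×10^4 cells/well) in serum-free medium containing the same compound for 80 min. After washing and EtOH−AcOH fixation, attached cells were imaged and counted. Results are % of control, means ± SD, n = 3.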

[2] = system: hCMEC/D3; experiment: Inhibition of migration of human CMEC/D3 cells at 10 uM after 24 hrs by wound-healing assay; format: functional, cell-based
In short: (§2)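 hCMEC/D3 cells on rat-tail collagen were grown to 100% confluency, scratched with a pipet tip, and washed with PBS. They were then treated in Leibovitz medium + 5% FBS and imaged by phase contrast for 24 h at 37 °C (10× objective). Migration is given as % of control over 24 h; means ± SD, n = 4.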

[3] = system: A2058; experiment: Inhibition of adhesion of human A2058 cells to endothelial cells at 5 uM pretreated for 3 hrs before adhesion; format: functional, cell-based
In short: (§3)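 Cell-type pretreatment adhesion: either hCMEC/D3 monolayers (2 μM) or A2058 cells (5 μM) were pretreated 3 h. Labelled melanoma cells were then allowed to attach for 80 min in serum-free medium without compound. Fixed, imaged and counted; % of untreated control, means ± SD, n = 3.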

[4] = system: A2058; experiment: Inhibition of migration of human A2058 cells assessed as elongated shape with actin-rich protrusion at 5 uM using Alexa-488-labeled phalloidin by microscopy; format: functional, cell-based
In short: (§4)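 A2058 melanoma cells were treated 2 h with 5 μM compound. They were fixed in 4% HCHO, permeabilized with acetone at −20 °C for 10 min, blocked, and stained with Alexa488-phalloidin. Actin cytoskeleton and cell shape were examined by epifluorescence microscopy, with phase contrast images also taken.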

[5] = species: Rattus norvegicus; experiment: Increase in integrity of RBEC at 5 uM after 2 hrs by ZO-1 staining method; format: functional
In short: (§5)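 Confluent RBECs or hCMEC/D3 cells, 2 h compound exposure (0.1% DMSO vehicle), then fixed in EtOH−AcOH 95:5 at −20 °C. Blocked with 3% BSA, rabbit anti-ZO-1 overnight, Cy3 goat anti-rabbit, Hoechst 33342 nuclei. Tight-junction staining at cell–cell contacts assessed by epifluorescence microscopy.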

[6] = system: hCMEC/D3; experiment: Increase in integrity of human CMEC/D3 cells at 2 uM after 2 hrs by ZO-1 staining method; format: functional, cell-based; in short: as §5
[7] = system: A2058; experiment: Inhibition of migration of human A2058 cells assessed as filopodia at 5 uM using Alexa-488-labeled phalloidin by microscopy; format: functional, cell-based; in short: as §4
[8] = system: A2058; experiment: Inhibition of migration of human A2058 cells assessed as elongated shape and longer protrusion at 5 uM by phase contrast microscopy; format: functional, cell-based; in short: as §4
[9] = system: hCMEC/D3; experiment: Cytotoxicity against human CMEC/D3 cells at 1 to 10 uM after 8 hrs by EZ4U assay; format: functional, cell-based
In short: (§6)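 Confluent A2058, hCMEC/D3 and primary rat brain endothelial cells exposed 8 h to 10, 5, 2.5 or 1.25 μM compound. Media: serum-free MEM (A2058), serum-free EBM-2 (D3), DMEM/F12 + 5% PDS (RBEC). DMSO 0.1% (v/v) in all wells, vehicle controls. EZ4U mitochondrial dehydrogenase read-out after 45 min, OD 450 nm.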

[10] = species: Rattus norvegicus; experiment: Increase in transendothelial electrical resistance in RBEC at 5 uM after 2 hrs relative to control; format: functional
In short: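 Primary RBECs from 2-week-old rats were grown on collagen/fibronectin-coated Transwell filters. After confluence they got 550 nM hydrocortisone, 250 μM CPT-cAMP and 17.5 μM RO-201724, with astrocyte-conditioned medium. Once TEER plateaued (120−140 Ω·cm2), compound was added (0.1% DMSO) and TEER was followed automatically for 2 h. Expressed as % of untreated RBECs at 2 h; means ± SD, n = 3.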

[11] = system: A2058; experiment: Inhibition of migration of human A2058 cells assessed as cells with stress fibers at 5 uM using Alexa-488-labeled phalloidin by microscopy; format: functional, cell-based; in short: as §4
[12] = system: A2058; experiment: Inhibition of adhesion of human A2058 cells to endothelial cells at 10 uM pretreated for 3 hrs before adhesion and during adhesion; format: functional, cell-based; in short: as §1
[13] = system: A2058; experiment: Cytotoxicity against human A2058 cells at 1 to 10 uM after 8 hrs by EZ4U assay; format: functional, cell-based; in short: as §6
[14] = system: A2058; experiment: Inhibition of adhesion of human A2058 cells to endothelial cells at 2 uM pretreated to endothelial cells for 3 hrs before adhesion; format: functional, cell-based; in short: as §3
[15] = Cytotoxicity against RBEC at 1 to 10 uM after 8 hrs by EZ4U assay; conditions: rat; in short: as §6
[16] = system: hCMEC/D3; experiment: Inhibition of migration of human CMEC/D3 cells after 24 hrs by wound-healing assay; format: functional, cell-based; in short: as §2
[17] = system: A2058; experiment: Inhibition of migration of human A2058 cells at 10 uM by wound-healing assay; format: functional, cell-based
In short: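 A2058 confluent monolayer was scratched, and wound closure was tracked for 24 h at 2, 5 or 10 μM by phase contrast microscopy (10× objective). Migration is expressed as % of control cells migrated over 24 h; means ± SD, n = 4, ANOVA with Bonferroni.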

[18] = system: A2058; experiment: Inhibition of migration of human A2058 cells assessed as expanded cells without large filopodia at 5 uM using Alexa-488-labeled phalloidin by microscopy; format: functional, cell-based; in short: as §4

## O=C1OCc2c1cc1ccc3c(c1c2-c1ccc2c(c1)OCO2)OCO3 [HELIOXANTHIN]
[1]
  inhibition: Active
[2]
  inhibition: Active
[3]
  inhibition: inactive
[4]
  inhibition: Active
[5]
  Activity: Active
[6]
  Activity: Active
[7]
  inhibition: Active
[8]
  inhibition: Active
[9]
  Activity: inactive
[10]
  Activity: 15%
[11]
  inhibition: Active
[12]
  inhibition: Active
[13]
  Activity: inactive
[14]
  inhibition: Active
[15]
  Activity: Non-toxic
[16]
  inhibition: Dose-dependent effect

## COCCCc1cc(OC)c2oc(-c3ccc4c(c3)OCO4)cc2c1
[1]
  inhibition: inactive
[9]
  Activity: inactive
[13]
  Activity: inactive
[15]
  Activity: Non-toxic

## COC(=O)[C@H](Cc1ccc2c(c1)OCO2)[C@@H](Cc1ccc2c(c1)OCO2)C(=O)OC
[1]
  inhibition: inactive
[9]
  Activity: inactive
[13]
  Activity: inactive
[15]
  Activity: Non-toxic

## COC(=O)/C(=C/c1ccc2c(c1)OCO2)C(Cc1ccc2c(c1)OCO2)C(=O)OC (stereo not given)
[1]
  inhibition: inactive
[17]
  inhibition: Active
[2]
  inhibition: Active
[5]
  Activity: Active
[6]
  Activity: Active
[8]
  inhibition: Active
[18]
  inhibition: Active
[9]
  Activity: inactive
[10]
  Activity: Active
[12]
  inhibition: Active
[13]
  Activity: inactive
[15]
  Activity: Non-toxic
[16]
  inhibition: Dose-dependent effect

## COC/C=C/c1cc(OC)c2oc(-c3ccc4c(c3)OCO4)cc2c1
[1]
  inhibition: inactive
[9]
  Activity: inactive
[13]
  Activity: inactive
[15]
  Activity: Non-toxic

## CC(=O)O[C@H](c1ccc2c(c1)OCO2)[C@H]1C(=O)OC[C@@H]1Cc1ccc2c(c1)OCO2
[1]
  inhibition: inactive
[9]
  Activity: inactive
[13]
  Activity: inactive
[15]
  Activity: Non-toxic
